Assay results as given in article PMC4229637 (British Journal of Cancer, 2014).
Where two headings read alike, the source gives them in different places.

How the values were obtained:
patients = details: cited from earlier work; for main toxicities: single agent phase I
[1] = Ridaforolimus concentration in whole blood; assay type: in vivo, human; details: cycle 1 day 8; Dalotuzumab (10 mg kg^–1 QW)+ridaforolimus (20 mg QD × 5); N=4; some samples up to 2.5 h post dose
[2] = MK-0752 plasma concentration; assay type: in vivo, human
How it was run: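 Test compound was given orally at 1800 mg once weekly with IV anti-IGF-1R antibody once weekly, in 28-day cycles. Pre-dose plasma was taken weekly during cycle 1 and on day 1 of subsequent cycles. Plasma levels were quantified by validated HPLC-MS/MS.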

[3] = Dalotuzumab concentration in serum; assay type: in vivo, human; details: for Serum dalotuzumab, Median / Serum dalotuzumab, Range: cycle 1 day 8
AKT3 = details: read-out: IC50 AKT3; ref Yap et al, 2011; cited from earlier work
AKT1 = details: read-out: IC50 AKT1; ref Yap et al, 2011; cited from earlier work
[4] = ref Biondo et al, 2011, Yap et al; cited from earlier work
[5] = MK-2206 plasma concentration; assay type: in vivo, human; details: for Plasma MK-2206, Median / Plasma MK-2206, Range: cycle 1 day 8
AKT2 = details: read-out: IC50 AKT2; ref Yap et al, 2011; cited from earlier work
[6] = cycle 1 day 8, Dalotuzumab (7.5 mg kg^–1 QW)+MK-0752 (1800 mg QW), N=3
[7] = phase I clinical trial of single-agent dalotuzumab, ref Atzori et al, 2011
[8] = Dalotuzumab (7.5 mg kg^–1 QW)+MK-0752 (1800 mg QW), N=4
[9] = Dalotuzumab (10 mg kg^–1 QW)+MK-0752 (1800 mg QW), N=11
[10] = Dalotuzumab (10 mg kg^–1 QW)+MK-2206 (90 mg QW), N=3
[11] = Dalotuzumab (10 mg kg^–1 QW)+MK-2206 (135 mg QW), N=8
[12] = Dalotuzumab (10 mg kg^–1 QW)+MK-2206 (150 mg QW), N=10
[13] = Dalotuzumab (10 mg kg^–1 QW)+MK-2206 (200 mg QW), N=3
[14] = Dalotuzumab (10 mg kg^–1 QW)+ridaforolimus (20 mg QD × 5), N=2

CO[C@H]1C[C@@H]2CC[C@@H](C)[C@@](O)(O2)C(=O)C(=O)N2CCCC[C@H]2C(=O)O[C@H]([C@H](C)C[C@@H]2CC[C@@H](OP(C)(C)=O)[C@H](OC)C2)CC(=O)[C@H](C)/C=C(\C)[C@@H](O)[C@@H](OC)C(=O)[C@H](C)C[C@H](C)/C=C/C=C/C=C/1C [Ridaforolimus]
RP2D (patients; IV, 5 days every 2 weeks, ref Mita et al, 2008): 12.5 mg daily
Main adverse events (patients; single agent phase I trials, ref Mita et al, 2013, Mita et al, 2008): mucositis, fatigue, rash, nausea, diarrhoea, myelosuppression, and dyslipidaemia
Whole blood ridaforolimus, Median [1]: 86.7 ng ml^–1
Whole blood ridaforolimus, Range [1]: 3.12–184 ng ml^–1

O=C(O)CC[C@H]1CC[C@@](c2cc(F)ccc2F)(S(=O)(=O)c2ccc(Cl)cc2)CC1 [MK-0752]
main toxicities (patients; ref Krop et al, 2012): fatigue, nausea, and diarrhoea
Plasma MK-0752, Median [2, 6]: 8.06 μmol l^–1
Plasma MK-0752, Range [2, 6]: 1.49–11.6 μmol l^–1
Plasma MK-0752, Median ([2]; cycle 1 day 8, Dalotuzumab (10 mg kg^–1 QW)+MK-0752 (1800 mg QW), N=11): 1.63 μmol l^–1
plasma trough levels, patients receiving 7.5 mg kg^–1 vs 10 mg kg^–1 dalotuzumab ([2]; weekly dosing with 1800 mg MK-0752): comparable

Dalotuzumab: humanised IgG1 monoclonal antibody that binds IGF-1R
Maximum tolerated dose (MTD) (patients; [7]): not reached
most common adverse events (patients; [7]): fatigue, hyperglycaemia, and back pain
recommended phase II dose (RP2D) (patients; [7]): 10 mg kg^–1 per week
Serum dalotuzumab, Median [3, 8]: 39.3 μg ml^–1
Serum dalotuzumab, Range [3, 8]: 16.7–91.7 μg ml^–1
Serum dalotuzumab, Median [3, 9]: 41.7 μg ml^–1
Serum dalotuzumab, Range [3, 9]: 5.69–97.9 μg ml^–1
Serum dalotuzumab, Median [3, 10]: 33.8 μg ml^–1
Serum dalotuzumab, Range [3, 10]: 29.3–56.6 μg ml^–1
Serum dalotuzumab, Median [3, 11]: 52.2 μg ml^–1
Serum dalotuzumab, Range [3, 11]: 45.2–102 μg ml^–1
Serum dalotuzumab, Median [3, 12]: 63.5 μg ml^–1
Serum dalotuzumab, Range [3, 12]: 43.7–86.4 μg ml^–1
Serum dalotuzumab, Median [3, 13]: 52.3 μg ml^–1
Serum dalotuzumab, Range [3, 13]: 45.4–92.3 μg ml^–1
Serum dalotuzumab, Median [3, 14]: 49.6 μg ml^–1
Serum dalotuzumab, Range [3, 14]: 32.5–66.7 μg ml^–1
Trough concentrations (Ctrough) after the first administration ([3]; dalotuzumab 7.5 and 10 mg kg^–1, generally exceeded the target threshold level): > 25 μg ml^–1

NC1(c2ccc(-c3nc4ccn5c(=O)[nH]nc5c4cc3-c3ccccc3)cc2)CCC1 [MK-2206]
IC50 (AKT3): 65 nM
main toxicities (patients; ref Biondo et al, 2011, Yap et al): rash, nausea, vomiting, diarrhoea, and hyperglycaemia
RP2D (patients; single agent, weekly, ref Biondo et al, 2011): 135 to 200 mg
half-life [4]: 40 to 100 h
dose proportional increase of Ctrough levels ([5]; MK-2206 90, 135, 150, and 200 mg QW): not discernible
Plasma MK-2206, Median [5, 10]: 12.9 nmol l^–1
Plasma MK-2206, Range [5, 10]: 10.3–20.4 nmol l^–1
Plasma MK-2206, Median [5, 11]: 29.1 nmol l^–1
Plasma MK-2206, Range [5, 11]: 0.687–41.1 nmol l^–1
Plasma MK-2206, Median [5, 12]: 9.08 nmol l^–1
Plasma MK-2206, Range [5, 12]: 0.736–26.7 nmol l^–1
Plasma MK-2206, Median [5, 13]: 37.6 nmol l^–1
Plasma MK-2206, Range [5, 13]: 20.3–50.9 nmol l^–1
IC50 (AKT2): 12 nM
